Assay outcomes deposited in PubChem by Sanford-Burnham Center for Chemical Genomics.
Mdm2-MdmX inh = inhibitors of human Mdm2-MdmX association, primary screen, cell-based, luminescence, split luciferase, SaOS-2, uHTS; 330,000 compounds, 3% hits; inhibition, % at 8 µM; Protein Mdm4 (Homo sapiens) + E3 ubiquitin-protein ligase Mdm2 (Homo sapiens), …; SaOS-2 split-luciferase Mdm2/MdmX complementation;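 active means inhibition of at least 50% at 8 µM in the primary screen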
Target sequence (O15151 whole entry, looked up): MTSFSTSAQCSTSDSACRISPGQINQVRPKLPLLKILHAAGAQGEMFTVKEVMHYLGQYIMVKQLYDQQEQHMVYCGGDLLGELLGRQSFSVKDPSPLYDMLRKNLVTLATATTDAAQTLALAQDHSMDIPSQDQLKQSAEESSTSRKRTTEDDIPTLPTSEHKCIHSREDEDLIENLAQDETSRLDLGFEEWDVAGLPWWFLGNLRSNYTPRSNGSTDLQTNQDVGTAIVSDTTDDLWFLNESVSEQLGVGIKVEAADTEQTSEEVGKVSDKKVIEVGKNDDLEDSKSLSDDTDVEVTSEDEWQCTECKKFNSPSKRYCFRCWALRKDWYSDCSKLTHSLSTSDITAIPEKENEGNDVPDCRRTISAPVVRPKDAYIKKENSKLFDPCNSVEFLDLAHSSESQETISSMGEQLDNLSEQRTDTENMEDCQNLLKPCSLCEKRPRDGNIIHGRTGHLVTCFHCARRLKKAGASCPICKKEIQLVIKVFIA
Target sequence (Q00987 whole entry, looked up): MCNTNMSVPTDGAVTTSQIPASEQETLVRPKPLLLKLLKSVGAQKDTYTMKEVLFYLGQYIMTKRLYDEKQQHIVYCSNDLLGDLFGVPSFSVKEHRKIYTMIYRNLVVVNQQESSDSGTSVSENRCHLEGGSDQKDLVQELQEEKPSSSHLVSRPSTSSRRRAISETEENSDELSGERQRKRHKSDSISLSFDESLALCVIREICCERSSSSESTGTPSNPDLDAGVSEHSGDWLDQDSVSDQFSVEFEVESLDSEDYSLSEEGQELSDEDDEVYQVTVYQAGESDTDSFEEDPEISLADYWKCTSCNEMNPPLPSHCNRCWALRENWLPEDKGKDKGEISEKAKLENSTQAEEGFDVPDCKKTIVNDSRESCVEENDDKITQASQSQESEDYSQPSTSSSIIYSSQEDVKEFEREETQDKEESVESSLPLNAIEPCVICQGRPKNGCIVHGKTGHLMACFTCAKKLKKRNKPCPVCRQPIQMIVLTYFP
UBC13 polyUb = UBC13 polyubiquitin chain formation inhibitors, primary screen, biochemical, TR-FRET, uHTS; Ubiquitin-conjugating enzyme E2 N (Homo sapiens), P61088; inhibition, % at 20 µM; 330,000 compounds, 0.47% hits; AID 485273, 2010; in the data active means inhibition above about 45%, passing the limit was not always enough
UPR CHOP act = activators of apoptotic CHOP UPR arm, primary screen, cell-based, CHO-CHOP luciferase reporter, luminescence, uHTS. UPR activation; percent of tunicamycin response over DMSO baseline. AID 449763, 2010. activation, % at 10 µM. 330,000 compounds, 0.34% hits;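 active means at 10 µM dose, activation of 40% or more, normalized to positive control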;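 further: 100% = tunicamycin at 10 µg/mL and 0% = DMSO alone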
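Dosing – one dose, 10 µM in 0.5% DMSO · System – CHO-CHOP cells, stable luciferase reporter of PERK-eIF2a-CHOP signalling · Input – 500 cells/well · Control set – tunicamycin 10 µg/mL final as positive, DMSO-only wells as negative · Timing – 6 h compound treatment, 37 °C · Measure – % activation vs tunicamycin · Technique – luminescence read with Steady-Glo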
XBP1 UPR activ = activators of adaptive XBP1 UPR arm, primary screen, cell-based, CHO-XBP1 luciferase reporter, luminescence, uHTS; IRE1-XBP1 UPR activation; percent of tunicamycin response, DMSO as zero; activation, % at 20 µM; 330,000 compounds, 0.33% hits; AID 463104, 2010;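 active means versus positive control, 20 µM dose yields 30% or more activation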;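 further: 100% = tunicamycin at 10 µg/mL and 0% = DMSO only wells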
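Material – CHO cell line with stable XBP1 luciferase reporter · Buffer or medium – F12 plus 10% FBS · Compound – single point, 20 µM final compound, 1% DMSO · Schedule – 16-18 h cell attachment at 37 °C, then 6 h compound exposure · Signal – Steady-Glo luminescence read · Benchmarks – high control tunicamycin 10 µg/mL final, low control DMSO vehicle only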
Apaf1 inhib = inhibitors of human Apaf-1 apoptosome, primary screen, biochemical, DEVD-Rh110 fluorescence, uHTS; Apoptotic protease-activating factor 1 (Homo sapiens), O14727; reconstituted apoptosome caspase-3 activity; inhibition, % at 20 µM; 330,000 compounds, 0.71% hits; AID 489030, 2010; active means inhibition of at least 40% at 20 µM;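 further: plate controls were DMSO wells for no effect and DEVD-CHO caspase inhibitor wells for full effect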
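Assay system: Apoptosome proteins | Medium: pH 7.5 Hepes buffer with CHAPS, BSA, DTT | Also added: Cytochrome c and DEVD-Rh110 substrate | Times: 30 min plus 50 min, RT | Detection: Rhodamine 110 fluorescence at Ex 480/Em 540 nm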
Mdm2 MdmX conf = Mdm2-MdmX complex disruptors, retested hits, confirmation, luminescence, single concentration | Mdm2-MdmX binding, luminescent assay | AID 489028, 2010 | inhibition, % at 8 µM | shares compounds with Mdm2-MdmX inh | 10,000 compounds, 55% hits; in the data active means inhibition above about 40%
Full FLuc ctr = full-length luciferase signal inhibition, confirmation, counter-screen for Mdm2/MdmX interaction inhibitor project, cell-based, single concentration, SaOS-2 | shares compounds with Mdm2-MdmX inh | SaOS-2 full-length luciferase counterscreen, luminescence | inhibition, % at 8 µM | 6,200 compounds, 77% hits | AID 504607, 2011;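 active means mean inhibition at 8 µM reaching about 37%, which flags the compound as non-specific, limit read from the data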;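 further: p53-null SaOS-2 cells with luciferase driven by a doxycycline-inducible promoter; compound on cells about two nights before reading with doxycycline added after day one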
The depositor's hits bear a star; . = no result given. Compounds with a hit are over-represented: about 4.1% of the library has one in this group of screens.

SMILES | Mdm2-MdmX inh | UBC13 polyUb | UPR CHOP act | XBP1 UPR activ | Apaf1 inhib | Mdm2 MdmX conf | Full FLuc ctr
O=C(N/N=C/c1ccsc1)c1cc(-c2ccncc2)nc2ccccc12 | 52* | 2 | 0 | 10 | 0 | 38 | 66*
Cc1c(/C(O)=C2/C(=O)C(=O)N(CCN3CCOCC3)C2c2ccccn2)cnn1-c1ccccc1 (stereo unspecified) | -5 | -16 | -8 | -8 | 10 | . | .
C/C(=N/NC(=O)c1ccccn1)c1ccncc1 | -22 | -6 | 3 | 0 | 10 | . | .
COc1ccc(-c2cc(C(F)F)n3ncc(C(=O)N4CCc5ccccc54)c3n2)cc1 | 67* | -2 | 0 | 22 | 14 | 56* | 73*
CC(C)c1nc(SCC(=O)N2CCCc3ccccc32)c2c(=O)n(C)c(=O)n(C)c2n1 | 55* | 2 | 7 | -1 | 38 | 47* | 51*
CSc1c(CC(=O)Nc2ccc(F)cc2)n(Cc2ccccc2)c2ccccc12 | 86* | -6 | 0 | 2 | 5 | 18 | .
Cn1nc(-c2ccc(Cl)cc2)c2cc(C(=O)NCC3CCCO3)sc21 (stereo unspecified) | 15 | 29 | 0 | 2 | 9 | . | .
CC(C(=O)Nc1cccnc1)N1C(=O)C2C3C=CC(C3)C2C1=O (stereo unspecified) | 5 | 6 | 0 | 2 | 2 | . | .
COc1cn(-c2ccccc2)nc1C(=O)OCC(=O)Nc1ccc(C)c(C)c1 | 10 | -5 | 1 | -3 | -6 | . | .
CCOc1ccccc1CNC(=O)c1cc2oc3ccccc3c2n1C | 84* | 3 | 1 | 5 | 14 | 87* | 26
O=C(Nc1ccc(Oc2c(F)c(F)c(F)c(F)c2F)cc1)OC1CCN2Cc3ccccc3N=C12 (stereo unspecified) | 68* | -10 | 6 | 9 | 9 | 29 | .
COc1ccc2nc(Nc3nc(CSc4nnnn4-c4ccccc4)cc(=O)[nH]3)nc(C)c2c1 | 49 | -5 | -1 | 4 | 11 | . | .
O=C(O)c1ccc(-c2sc(Nc3ccccc3)n[n+]2-c2ccc(F)cc2)cc1 | 18 | -10 | 1 | 0 | -10 | . | .
O=c1cc(-c2ccc(O)cc2)oc2c1ccc1ccccc12 | 42 | 14 | 1 | -1 | 13 | . | .
Fc1ccc2c(c1)C(c1ccc(N3CCOCC3)cc1)=NNC(c1cccs1)=N2 | 19 | -15 | 0 | 0 | 22 | . | .
CSc1nc(N(C)NC(=O)c2ccccc2)c2ccccc2n1 | 56* | 13 | 0 | 6 | 4 | 52* | 69*
O=C(Nc1ccccc1)Nc1ccc(Br)cc1F | -70 | 8 | 5 | 4 | 0 | . | .
Cc1cc(NC(=O)c2cc(-c3cccs3)nc3ccccc23)no1 | 51* | 40 | 3 | -1 | 3 | 27 | .
CC1CCN(Cc2c(C(=O)N/N=C/c3cc(Cl)ccc3O)nnn2-c2nonc2N)CC1 | 79* | -7 | -3 | 3 | 6 | 84* | 22
Cc1nc2c(-c3ccccc3)c(C)nn2c(SCC(N)=O)c1Cc1ccccc1 | 15 | 2 | -1 | -4 | 14 | . | .
Cn1c(CCc2ccccc2)n[nH]c1=S | -7 | -7 | -1 | -5 | -12 | . | .
COc1ccc(OC)c(C2CC(=O)Nc3cc(OC)c(OC)c(OC)c32)c1 (stereo unspecified) | 56* | 2 | -4 | 2 | -2 | 32 | .
O=C(Nc1ccccc1)C1=C[C@@H](C2CCCCC2)C[C@@H](OCc2ccc(CO)cc2)O1 | 96* | 14 | 2 | 4 | 19 | 76* | 24
